Experimental data from ChEMBL document CHEMBL3603770, “Synthesis and cytotoxic activities of 2-substituted (25R)-spirostan-1,4,6-triene-3-ones via ring-opening/elimination and 'click' strategy” (Bioorg Med Chem Lett, 2015).

Assays:
Type in all cases: functional, cell-based
HepG2 = test: Antiproliferative activity against human HepG2 cells incubated for 48 hrs by MTT assay; conditions: HepG2, 48 h
Summary of the method: (§1)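 Human tumour cells exposed to compounds for 48 h at 37 °C; viability read by MTT. Growth inhibition (%) measured in triplicate at 5, 10, 20, 40, 80 and 160 μM; data as mean ± standard deviation. IC50 calculated from percentage inhibition of cell growth.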

[1] = Antiproliferative activity against human CaSki cells incubated for 48 hrs by MTT assay; conditions: Ca-Ski; summary of the method: as §1
HeLa = test: Antiproliferative activity against human HeLa cells incubated for 48 hrs by MTT assay; summary of the method: as §1

SMILES | IC50 (HepG2) [µM] | IC50 (HeLa) [µM] | IC50 [1] [µM]
CCCCOC1=C[C@@]2(C)C(=CC1=O)C=C[C@H]1[C@@H]3C[C@@H]4O[C@]5(CC[C@@H](C)CO5)[C@@H](C)[C@@H]4[C@@]3(C)CC[C@@H]12 | 85 | 71.6 | 39.5
CC(C)COC1=C[C@@]2(C)C(=CC1=O)C=C[C@H]1[C@@H]3C[C@@H]4O[C@]5(CC[C@@H](C)CO5)[C@@H](C)[C@@H]4[C@@]3(C)CC[C@@H]12 | 53.4 | > 100 | 33.5
C[C@@H]1CC[C@@]2(OC1)O[C@H]1C[C@H]3[C@@H]4C=CC5=CC(=O)C(OCc6cn(Cc7ccc(CN=[N+]=[N-])cc7)nn6)=C[C@]5(C)[C@H]4CC[C@]3(C)[C@H]1[C@@H]2C | > 100 | > 100 | > 100
C[C@@H]1CC[C@@]2(OC1)O[C@H]1C[C@H]3[C@@H]4C=CC5=CC(=O)C(OCc6cn(Cc7ccc(Cn8cc(COC9=C[C@@]%10(C)C(=CC9=O)C=C[C@H]9[C@@H]%11C[C@@H]%12O[C@]%13(CC[C@@H](C)CO%13)[C@@H](C)[C@@H]%12[C@@]%11(C)CC[C@@H]9%10)nn8)cc7)nn6)=C[C@]5(C)[C@H]4CC[C@]3(C)[C@H]1[C@@H]2C | > 100 | > 100 | > 100
CCOC(=O)Cn1cc(COC2=C[C@@]3(C)C(=CC2=O)C=C[C@H]2[C@@H]4C[C@@H]5O[C@]6(CC[C@@H](C)CO6)[C@@H](C)[C@@H]5[C@@]4(C)CC[C@@H]23)nn1 | 44 | > 100 | 68.9
C[C@@H]1CC[C@@]2(OC1)O[C@H]1C[C@H]3[C@@H]4C=CC5=CC(=O)C(OCc6cn(CC#N)nn6)=C[C@]5(C)[C@H]4CC[C@]3(C)[C@H]1[C@@H]2C | > 100 | > 100 | > 100
C[C@@H]1CC[C@@]2(OC1)O[C@H]1C[C@H]3[C@@H]4C=CC5=CC(=O)C(OCc6cn(CC(=O)c7ccc(O)cc7)nn6)=C[C@]5(C)[C@H]4CC[C@]3(C)[C@H]1[C@@H]2C | 52.8 | > 100 | 98.7
C[C@@H]1CC[C@@]2(OC1)O[C@H]1C[C@H]3[C@@H]4C=CC5=CC(=O)C(OCc6cn(CC(=O)c7cccc(O)c7)nn6)=C[C@]5(C)[C@H]4CC[C@]3(C)[C@H]1[C@@H]2C | 45.6 | > 100 | 9.4
C[C@@H]1CC[C@@]2(OC1)O[C@H]1C[C@H]3[C@@H]4C=CC5=CC(=O)C(OCc6cn(CC(=O)c7ccc(Br)cc7)nn6)=C[C@]5(C)[C@H]4CC[C@]3(C)[C@H]1[C@@H]2C | 53.7 | > 100 | > 100

Further lines, with some results ahead:

IC50 (HepG2) [µM] | IC50 (HeLa) [µM] | SMILES | IC50 [1] [µM]
77.1 | > 100 | COC1=C[C@@]2(C)C(=CC1=O)C=C[C@H]1[C@@H]3C[C@@H]4O[C@]5(CC[C@@H](C)CO5)[C@@H](C)[C@@H]4[C@@]3(C)CC[C@@H]12 | 28.5
> 100 | > 100 | CCOC1=C[C@@]2(C)C(=CC1=O)C=C[C@H]1[C@@H]3C[C@@H]4O[C@]5(CC[C@@H](C)CO5)[C@@H](C)[C@@H]4[C@@]3(C)CC[C@@H]12 | > 100
61.6 | 80.3 | CCCOC1=C[C@@]2(C)C(=CC1=O)C=C[C@H]1[C@@H]3C[C@@H]4O[C@]5(CC[C@@H](C)CO5)[C@@H](C)[C@@H]4[C@@]3(C)CC[C@@H]12 | 32.1
61.3 | > 100 | CC(C)OC1=C[C@@]2(C)C(=CC1=O)C=C[C@H]1[C@@H]3C[C@@H]4O[C@]5(CC[C@@H](C)CO5)[C@@H](C)[C@@H]4[C@@]3(C)CC[C@@H]12 | 29.3
90.7 | 57.4 | C#CCOC1=C[C@@]2(C)C(=CC1=O)C=C[C@H]1[C@@H]3C[C@@H]4O[C@]5(CC[C@@H](C)CO5)[C@@H](C)[C@@H]4[C@@]3(C)CC[C@@H]12 | 23.2
> 100 | > 100 | C[C@@H]1CC[C@@]2(OC1)O[C@H]1C[C@H]3[C@@H]4C=CC5=CC(=O)C(OCc6cn(-c7ccccc7)nn6)=C[C@]5(C)[C@H]4CC[C@]3(C)[C@H]1[C@@H]2C | > 100
53.4 | > 100 | C[C@@H]1CC[C@@]2(OC1)O[C@H]1C[C@H]3[C@@H]4C=CC5=CC(=O)C(OCc6cn(Cc7ccccc7)nn6)=C[C@]5(C)[C@H]4CC[C@]3(C)[C@H]1[C@@H]2C | 10.9
41.8 | > 100 | COc1ccc(Cn2cc(COC3=C[C@@]4(C)C(=CC3=O)C=C[C@H]3[C@@H]5C[C@@H]6O[C@]7(CC[C@@H](C)CO7)[C@@H](C)[C@@H]6[C@@]5(C)CC[C@@H]34)nn2)cc1 | 67
40.2 | 48.1 | CC(=O)Cn1cc(COC2=C[C@@]3(C)C(=CC2=O)C=C[C@H]2[C@@H]4C[C@@H]5O[C@]6(CC[C@@H](C)CO6)[C@@H](C)[C@@H]5[C@@]4(C)CC[C@@H]23)nn1 | 11.8
60.2 | > 100 | C[C@@H]1CC[C@@]2(OC1)O[C@H]1C[C@H]3[C@@H]4C=CC5=CC(=O)C(OCc6cn(CC(=O)c7ccccc7)nn6)=C[C@]5(C)[C@H]4CC[C@]3(C)[C@H]1[C@@H]2C | 99
> 100 | > 100 | COc1ccc(C(=O)Cn2cc(COC3=C[C@@]4(C)C(=CC3=O)C=C[C@H]3[C@@H]5C[C@@H]6O[C@]7(CC[C@@H](C)CO7)[C@@H](C)[C@@H]6[C@@]5(C)CC[C@@H]34)nn2)cc1 | > 100
76.1 | > 100 | Cc1ccc(C(=O)Cn2cc(COC3=C[C@@]4(C)C(=CC3=O)C=C[C@H]3[C@@H]5C[C@@H]6O[C@]7(CC[C@@H](C)CO7)[C@@H](C)[C@@H]6[C@@]5(C)CC[C@@H]34)nn2)cc1 | > 100
88.1 | > 100 | C[C@@H]1CC[C@@]2(OC1)O[C@H]1C[C@H]3[C@@H]4C=CC5=CC(=O)C(OCc6cn(CC(=O)c7cccc(Br)c7)nn6)=C[C@]5(C)[C@H]4CC[C@]3(C)[C@H]1[C@@H]2C | > 100
